Data taken from PMC9299459 (Clinical Pharmacology in Drug Development, 2021).
Entries after “also recorded” stand apart in the source; their conditions may differ. Like-named read-outs stand apart in the source and are kept apart here. Values belong to the compound of their own block, whether it stands above or below them.

Experiments:
Safety and tolerability = format: in vivo, human; conditions: healthy participants
Outline: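 Open-label, randomized, 2-period, 2-sequence crossover in healthy men and women of non-childbearing potential, aged 18–55 years. Arms were a single oral 250 mg dose of test compound after overnight fast, or the same dose on day 5 of proton pump inhibitor 40 mg daily for 5 days. Dosing was supervised, in the morning with 240 mL water. All participants dosed at least once were included. AEs, ECGs, vital signs and safety labs were reviewed throughout.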

[1] = format: in vivo, human; conditions: for AUC(0-inf): AUCinf; for AUC(0-t): AUClast
[2] = repeated administration; cited from earlier work
[3] = aqueous solution, cited from earlier work
[4] = N = 15 per treatment, MedDRA preferred term
[5] = healthy participants, plasma, single oral crizotinib 250 mg on day 5 of esomeprazole 40 mg/day (n = 15)
[6] = healthy participants, single oral crizotinib 250 mg on day 5 of esomeprazole 40 mg/day (n = 15)
[7] = human, plasma, oral, 250 mg, Adjusted Geometric Mean, Reference, Reference: single 250-mg crizotinib dose after overnight fasting
[8] = human, plasma, oral, Adjusted Geometric Mean, Test, Test: esomeprazole 40 mg per day for 5 days and single 250-mg crizotinib dose after overnight fasting on day 5
[9] = human, plasma, po, 250 mg, Arithmetic Mean ± SD, healthy participants, plasma, single oral crizotinib 250 mg on day 5 of esomeprazole 40 mg/day (n = 15)
[10] = human, plasma, po, 250 mg, Geometric Mean (%CV), healthy participants, plasma, single oral crizotinib 250 mg on day 5 of esomeprazole 40 mg/day (n = 15)
[11] = Reference: single 250-mg crizotinib dose after overnight fasting
[12] = Test: esomeprazole 40 mg per day for 5 days and single 250-mg crizotinib dose after overnight fasting on day 5
[13] = molar ratio PF-06260182/crizotinib, single oral crizotinib 250 mg alone (n = 15)

Effect of esomeprazole coadministration on peak exposure (Cmax) ([1]; esomeprazole 40 mg once daily x 5 days, single crizotinib 250 mg): did not affect; also recorded: no effect
tmax, median (range) [1, 5]: 5.00 (3.00‐6.00) h
CL/F (apparent clearance after oral dose), Arithmetic Mean ± SD [1, 6]: 124.8 ± 40.9 L/h
CL/F (apparent clearance after oral dose), Geometric Mean (%CV) [1, 6]: 117.8 (33) L/h
AUC(0-inf) [1, 7]: 2370 ng·h/mL
AUC(0-t) [1, 7]: 2240 ng·h/mL
Cmax [1, 7]: 115 ng/mL
AUC(0-inf) [1, 8]: 2120 ng·h/mL
AUC(0-t) [1, 8]: 2010 ng·h/mL
Cmax [1, 8]: 117 ng/mL
Tmax ([1]; human, plasma, po, 250 mg): 5 h
half-life ([1]; human, plasma, po, 250 mg): 35.8 ± 4.4 h
AUC(0-inf) [1, 9]: 2260 ± 891 ng·h/mL
AUC(0-inf) [1, 10]: 2120 ng·h/mL
AUC(0-t) [1, 9]: 2170 ± 876 ng·h/mL
AUC(0-t) [1, 10]: 2020 ng·h/mL
Cmax [1, 9]: 119 ± 32.9 ng/mL
Cmax [1, 10]: 115 ng/mL
half-life ([1]; human, plasma, po, 250 mg, t1/2 (terminal elimination half-life), Arithmetic Mean ± SD, healthy participants, plasma, single oral crizotinib 250 mg after overnight fast, alone (n = 15)): 33.2 ± 7 h
Median time to Cmax ([1]; with or without esomeprazole, single crizotinib 250 mg): 5 h
Structure (SMILES): C[C@@H](Oc1cc(-c2cnn(C3CCNCC3)c2)cnc1N)c1c(Cl)ccc(F)c1Cl [Crizotinib]
gastrointestinal disorders (system organ class), all causality (Safety and tolerability): 11 participants
nervous system disorders (system organ class), all causality (Safety and tolerability): 4 participants
treatment-related gastrointestinal disorders (system organ class) (Safety and tolerability): 11 participants
Discontinuations due to AEs, all causality (Safety and tolerability; N = 15 per treatment): 0
Dose reductions or temporary discontinuation due to AEs (Safety and tolerability; N = 15 per treatment): 0
Participants with AEs, all causality (Safety and tolerability; N = 15 per treatment): 12 (12)
Participants with AEs, treatment-related (Safety and tolerability; N = 15 per treatment): 12 (12)
Participants with serious AEs (Safety and tolerability; N = 15 per treatment): 0
Participants with severe AEs (Safety and tolerability; N = 15 per treatment): 0
Abdominal pain upper, all causality (Safety and tolerability; [4]): 0
Abdominal pain, all causality (Safety and tolerability; [4]): 3 (3)
Abdominal pain, treatment-related (Safety and tolerability; [4]): 3 (3)
Abnormal gastrointestinal sounds, all causality (Safety and tolerability; [4]): 1 (1)
Abnormal gastrointestinal sounds, treatment-related (Safety and tolerability; [4]): 1 (1)
Diarrhea, all causality (Safety and tolerability; [4]): 11 (11)
Diarrhea, treatment-related (Safety and tolerability; [4]): 11 (11)
Dizziness, all causality (Safety and tolerability; [4]): 2 (2)
Dizziness, treatment-related (Safety and tolerability; [4]): 2 (2)
Fatigue, all causality (Safety and tolerability; [4]): 2 (2)
Fatigue, treatment-related (Safety and tolerability; [4]): 2 (2)
Headache, all causality (Safety and tolerability; [4]): 2 (2)
Headache, treatment-related (Safety and tolerability; [4]): 2 (2)
Nausea, all causality (Safety and tolerability; [4]): 2 (2)
Nausea, treatment-related (Safety and tolerability; [4]): 2 (2)
Number of AEs, all causality (Safety and tolerability; treatment-emergent): 28
Number of AEs, treatment-related (Safety and tolerability; treatment-emergent): 24
Number of AEs, treatment-related (Safety and tolerability; treatment-emergent, listed as crizotinib): Twenty‐four
Overall safety and tolerability (Safety and tolerability; single 250-mg dose): generally safe and well tolerated
time to steady state [2]: 15 days
solubility ([3]; pH 1.6): > 10000 µg/mL
solubility ([3]; pH 8.2): < 100 µg/mL

AUCinf, Adjusted Geometric Mean, Reference [1, 11]: 446.0 ng·h/mL
AUClast, Adjusted Geometric Mean, Reference [1, 11]: 436.9 ng·h/mL
Cmax, Adjusted Geometric Mean, Reference [1, 11]: 34.8 ng/mL
AUCinf, Adjusted Geometric Mean, Test [1, 12]: 367.8 ng·h/mL
AUClast, Adjusted Geometric Mean, Test [1, 12]: 359.8 ng·h/mL
Cmax, Adjusted Geometric Mean, Test [1, 12]: 26.9 ng/mL
apparent t1/2, mean value ([1]; both treatments (crizotinib alone and with esomeprazole)): ≈ 20 hours
AUCinf, Arithmetic Mean ± SD [1, 5]: 383 ± 127 ng·h/mL
AUCinf, Geometric Mean (%CV) [1, 5]: 364 (33) ng • h/mL
AUClast, Arithmetic Mean ± SD [1, 5]: 376 ± 126 ng·h/mL
AUClast, Geometric Mean (%CV) [1, 5]: 357 (34) ng • h/mL
Cmax, Arithmetic Mean ± SD [1, 5]: 27.7 ± 6.8 ng/mL
Cmax, Geometric Mean (%CV) [1, 5]: 26.8 (25) ng/mL
t1/2 (terminal elimination half-life), Arithmetic Mean ± SD [1, 5]: 19.5 ± 5.9 h
tmax, median (range) [1, 5]: 6.00 (5.00‐8.05) h
MRAUCinf (metabolite to parent ratio of AUCinf), Geometric Mean (%CV) ([1]; molar ratio PF-06260182/crizotinib, single oral crizotinib 250 mg alone (n = 14)): 0.18 (16)
MRAUClast (metabolite to parent ratio of AUClast), Geometric Mean (%CV) [1, 13]: 0.19 (18)
MRCmax (metabolite to parent ratio of Cmax), Geometric Mean (%CV) [1, 13]: 0.29 (26)
Structure (SMILES): CC(Oc1cc(-c2cnn(C3CCNC(=O)C3)c2)cnc1N)c1c(Cl)ccc(F)c1Cl (stereo not shown) [PF‐06260182]

Structure (SMILES): COc1ccc2nc([S@@+]([O-])Cc3ncc(C)c(OC)c3C)[nH]c2c1 [esomeprazole, Esomeprazole]
gastrointestinal disorders (system organ class), all causality (Safety and tolerability): 3 participants
nervous system disorders (system organ class), all causality (Safety and tolerability): 2 participants
treatment-related gastrointestinal disorders (system organ class) (Safety and tolerability): 3 participants
Number of AEs, treatment-related (Safety and tolerability; treatment-emergent): 7
